Assays:
[1] = Drug uptake in rat brain hypothalamus at 7.3 +/- 0.44 MBq, iv pretreated with alpha7 nAChR antagonist methyllycaconitine for 15 mins followed by compound addition and measured after 1 hr by gamma counting analysis; assay type: organism-based; conditions: in vivo
In short: (§1)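 Male Wistar rats (250-300 g, n=6 per group) under isoflurane received 0.3 mL tracer i.v. via the penis vein; MLA groups got methyllycaconitine 1 mg/kg i.v. 15 min before. Decapitated at 1 h. Frontal cortex, hippocampus, hypothalamus, striatum and cerebellum weighed and gamma counted (48% efficiency). %ID/g calculated against standard dilutions of the injectate, mean ± SEM.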

[2] = Drug uptake in rat brain hypothalamus at 7.3 +/- 0.44 MBq, iv and measured after 1 hr by gamma counting analysis; assay type: ADME, organism-based; conditions: in vivo; in short: as §1
[3] = Drug uptake in rat brain cerebellum at 7.3 +/- 0.44 MBq, iv and measured after 1 hr by gamma counting analysis; assay type: ADME, organism-based; conditions: in vivo; in short: as §1
[4] = Drug uptake in rat brain striatum at 7.3 +/- 0.44 MBq, iv and measured after 1 hr by gamma counting analysis; assay type: ADME, organism-based; conditions: in vivo; in short: as §1
[5] = Drug uptake in rat brain at 37MBq, iv administrated and measured during 71 mins of acquisition by PET-CT analysis; assay type: ADME, organism-based; conditions: in vivo
In short: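 Rats given a 37 MBq i.v. bolus and scanned on a microPET-CT for 71 min. Images reconstructed by 2-D OSEM; summed frames from 49-71 min shown.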

[6] = Drug uptake in rat brain striatum at 7.3 +/- 0.44 MBq, iv pretreated with alpha7 nAChR antagonist methyllycaconitine for 15 mins followed by compound addition and measured after 1 hr by gamma counting analysis; assay type: organism-based; conditions: in vivo; in short: as §1
[7] = Drug uptake in rat brain hippocampus at 7.3 +/- 0.44 MBq, iv and measured after 1 hr by gamma counting analysis; assay type: ADME, organism-based; conditions: in vivo; in short: as §1
[8] = Drug uptake in rat brain hippocampus at 7.3 +/- 0.44 MBq, iv pretreated with alpha7 nAChR antagonist methyllycaconitine for 15 mins followed by compound addition and measured after 1 hr by gamma counting analysis; assay type: organism-based; conditions: in vivo; in short: as §1
[9] = Drug uptake in rat brain cerebellum at 7.3 +/- 0.44 MBq, iv pretreated with alpha7 nAChR antagonist methyllycaconitine for 15 mins followed by compound addition and measured after 1 hr by gamma counting analysis; assay type: organism-based; conditions: in vivo; in short: as §1
[10] = Drug uptake in rat brain frontal cortex at 7.3 +/- 0.44 MBq, iv pretreated with alpha7 nAChR antagonist methyllycaconitine for 15 mins followed by compound addition and measured after 1 hr by gamma counting analysis; assay type: organism-based; conditions: in vivo; in short: as §1
[11] = Ratio of drug uptake in rat brain frontal cortex to cerebellum at 7.3 +/- 0.44 MBq, iv and measured after 1 hr by gamma counting analysis; assay type: ADME, organism-based; conditions: in vivo
[12] = Ratio of drug uptake in rat brain hippocampus to cerebellum at 7.3 +/- 0.44 MBq, iv and measured after 1 hr by gamma counting analysis; assay type: ADME, organism-based; conditions: in vivo
[13] = Stability of the compound in rat plasma measured up to 4 hrs by HPLC analysis; assay type: ADME, organism-based; conditions: read-out: Stability
In short: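 100 μL radiotracer mixed with 1 mL rat plasma at 37 °C. Acetonitrile added, organic layer filtered and analysed by radio-HPLC on a C18 column at 30 min, 1, 2 and 4 h. Repeated twice with different radiotracer preparations.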

[14] = Ratio of drug uptake in rat brain striatum to cerebellum at 7.3 +/- 0.44 MBq, iv and measured after 1 hr by gamma counting analysis; assay type: ADME, organism-based; conditions: in vivo
[15] = Drug uptake in rat brain frontal cortex at 7.3 +/- 0.44 MBq, iv and measured after 1 hr by gamma counting analysis; assay type: ADME, organism-based; conditions: in vivo; in short: as §1
[16] = Drug uptake in rat brain hypothalamus at 6.5 +/- 0.46 MBq, iv pretreated with alpha7 nAChR antagonist methyllycaconitine for 15 mins followed by compound addition and measured after 1 hr by gamma counting analysis; assay type: organism-based; conditions: in vivo; in short: as §1
[17] = Drug uptake in rat brain cerebellum at 6.5 +/- 0.46 MBq, iv pretreated with alpha7 nAChR antagonist methyllycaconitine for 15 mins followed by compound addition and measured after 1 hr by gamma counting analysis; assay type: organism-based; conditions: in vivo; in short: as §1
[18] = Stability of the compound in 0.9% sodium chloride/ethanol solution by HPLC analysis; assay type: physicochemical
[19] = Ratio of drug uptake in rat brain frontal cortex to cerebellum at 6.5 +/- 0.46 MBq, iv and measured after 1 hr by gamma counting analysis; assay type: ADME, organism-based; conditions: in vivo
[20] = Drug uptake in rat brain hippocampus at 6.5 +/- 0.46 MBq, iv pretreated with alpha7 nAChR antagonist methyllycaconitine for 15 mins followed by compound addition and measured after 1 hr by gamma counting analysis; assay type: organism-based; conditions: in vivo; in short: as §1
[21] = Drug uptake in rat brain striatum […], iv and measured after 1 hr by gamma counting analysis; assay type: ADME, organism-based; conditions: in vivo; in short: as §1
[22] = Drug uptake in rat brain frontal cortex at 6.5 +/- 0.46 MBq, iv and measured after 1 hr by gamma counting analysis; assay type: ADME, organism-based; conditions: in vivo; in short: as §1
[23] = Drug uptake in rat brain hippocampus at 6.5 +/- 0.46 MBq, iv and measured after 1 hr by gamma counting analysis; assay type: ADME, organism-based; conditions: in vivo; in short: as §1
[24] = Drug uptake in rat brain striatum at 6.5 +/- 0.46 MBq, iv pretreated with alpha7 nAChR antagonist methyllycaconitine for 15 mins followed by compound addition and measured after 1 hr by gamma counting analysis; assay type: organism-based; conditions: in vivo; in short: as §1
[25] = Drug uptake in rat brain frontal cortex at 6.5 +/- 0.46 MBq, iv pretreated with alpha7 nAChR antagonist methyllycaconitine for 15 mins followed by compound addition and measured after 1 hr by gamma counting analysis; assay type: organism-based; conditions: in vivo; in short: as §1
[26] = Drug uptake in rat brain hypothalamus at 6.5 +/- 0.46 MBq, iv and measured after 1 hr by gamma counting analysis; assay type: ADME, organism-based; conditions: in vivo; in short: as §1
[27] = Stability of the compound in 100% ethanol measured up to 4 hrs by HPLC analysis; assay type: physicochemical
[28] = Drug uptake in rat brain cerebellum at 6.5 +/- 0.46 MBq, iv and measured after 1 hr by gamma counting analysis; assay type: ADME, organism-based; conditions: in vivo; in short: as §1

[18F]c1ccc(-c2ccc(-c3cn([C@H]4CN5CCC4CC5)nn3)s2)cn1
Drug uptake [1]: Active | Drug uptake [2]: 0.59 % ID/g | Drug uptake [3]: 0.58 % ID/g | Drug uptake [4]: 0.76 % ID/g | Drug uptake [5]: Active | Drug uptake [6]: Active | Drug uptake [7]: 0.78 % ID/g | Drug uptake [8]: Active | Drug uptake [9]: Active | Drug uptake [10]: Active | Ratio [11]: 1.47 | Ratio [12]: 1.34 | remaining at 4 h [13]: > 95% | Ratio [14]: 1.31 | Drug uptake [15]: 0.85 % ID/g

[18F]Cc1ccc(-c2ccc(-c3cn([C@H]4CN5CCC4CC5)nn3)s2)cc1
Drug uptake [16]: Active | Drug uptake [17]: Active | Stability [18]: Unstable | Ratio [19]: 1.29 | Drug uptake [5]: Active | Drug uptake [20]: Active | Drug uptake [21]: 0.44 % ID/g | Drug uptake [22]: 0.56 % ID/g | Drug uptake [23]: 0.43 % ID/g | Drug uptake [24]: Active | Drug uptake [25]: Active | Drug uptake [26]: 0.42 % ID/g | Stability [27]: Stable | Drug uptake [28]: 0.44 % ID/g | remaining at 4 h [13]: > 95%

Source: ChEMBL document CHEMBL4351014, “Bis(het)aryl-1,2,3-triazole quinuclidines as α7 nicotinic acetylcholine receptor ligands: Synthesis, structure affinity relationships, agonism activity, [18F]-radiolabeling and PET study in rats” (Eur J Med Chem, 2019)
